The record followed here is PubChem BioAssay.

The structures appear in SMILES notation. Activity calls are given as the source filed them.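 The calls were made as follows, unless noted: active = GFP response above 150% of the DMSO level; inconclusive = fewer than 70 events counted for a yeast strain; inactive = the rest.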

Assay [1] is described as follows: RPL19A-GFP modulators, yeast TOR pathway, confirmation, cell-based, S. cerevisiae, flow cytometry, cherry picks, mother/daughter gates (AID 2270;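 active = GFP response below 50% of the DMSO control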). Particulars: S. cerevisiae RPL19A-GFP strain, 3 h, at 10 µM, stronger effect = lower value, 100 = same GFP as DMSO wells. In general terms: Flow cytometry measures light scatter and fluorescence of single cells or particles in a stream.

A short description of assay [2]: LAP4-GFP expression modulators in yeast, confirmation, cell-based, cherry picks, flow cytometry, mother/daughter gates (AID 2271;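 active = GFP response above 150% of the DMSO control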;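 also: ratio of sample to DMSO plate mean so 100% equals DMSO level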). Particulars: S. cerevisiae LAP4-GFP strain, 3 h, at 10 µM, stronger effect = higher value, 100 means same as DMSO control. In outline: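 Material: Alexa 633-stained baker's yeast GFP-fusion strain; Compound dosing: single test-compound dose, 10 µM final; Incubation: 30 °C, 3 h compound incubation, rotating; Detection: HT flow cytometry, GFP fluorescence channel; Control set: positive rapamycin (400 ng/mL), negative DMSO.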

The nature of assay [3]: modulators of MEP2-GFP levels in yeast, confirmation, S. cerevisiae, flow cytometry GFP, cherry picks (AID 2272;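 active = GFP response above 150% of the DMSO control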;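 also: ratio of well signal to plate DMSO mean so 100% equals DMSO level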). Particulars: S. cerevisiae MEP2-GFP strain, 3 h, at 10 µM, stronger effect = higher value.
A short description of assay [4]: AGP1-GFP expression modulators, hit retest, confirmation, cell-based, flow cytometry, S. cerevisiae, cherry picks (AID 2273).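 Also: median GFP channel fluorescence over the whole cell population gate.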 Particulars: S. cerevisiae AGP1-GFP strain, 3 h, at 10 µM.
Assay [5] in a line: modulators of CIT2-GFP expression in yeast, confirmation, S. cerevisiae, GFP fusion, cherry picks, mother/daughter gates (AID 2274). Particulars: S. cerevisiae CIT2-GFP strain, flow cytometry, 3 h, at 10 µM, stronger effect = higher value.
Setting [6] is: measured here: daughter cell gate.
Where [7] appears, read: measured here: mother cell gate.
Setting [8] is: measured here: daughter cell gate response.
[9] abbreviates: measured here: mother cell gate response.

In the case of `O=C1C(Cl)=C(Nc2ccccc2O)C(=O)N1CCc1ccccc1`, the GFP response vs DMSO in assay [1] is 98% (inactive); in assay [1] (setting [6]), 97.8%; in assay [1] (setting [7]), 97.9%; in assay [3] it was 112% (inactive). Moreover, the GFP response relative to DMSO is 103% (inactive) in assay [2], 101% in assay [2] (setting [8]) and 104% in assay [2] (setting [9]). Besides, the GFP response, % of DMSO in assay [4] is 104% (inactive); in assay [5], 106% (inactive); in assay [5] (setting [6]) it was 104%; in assay [5] (setting [7]), 104%.
With `Cc1ccc(NC(=O)COc2ccc(Br)cc2C)cc1`, the GFP response vs DMSO in assay [1] is 99.5% (inactive); in assay [1] (setting [6]), 97.3%; in assay [1] (setting [7]), 100%; in assay [3] it was 104% (inactive). Further, the GFP response relative to DMSO in assay [2] is 107% (inactive); in assay [2] (setting [8]), 102%; in assay [2] (setting [9]), 104%. The GFP response, % of DMSO in assay [4] was 96.7% (inactive); in assay [5], 97.8% (inactive); in assay [5] (setting [6]) it was 98.3%; in assay [5] (setting [7]), 95.6%.
Consider `O=C(COC(=O)/C=C/c1cccs1)Nc1nc(-c2cccc(Br)c2)cs1`, for which the GFP response vs DMSO in assay [1] was 102% (inactive); in assay [1] (setting [6]) it was 103%; in assay [1] (setting [7]) it was 102%; in assay [3], 100% (inactive). The figures for the GFP response relative to DMSO in assay [2], in assay [2] (setting [8]) and in assay [2] (setting [9]) were 89% (inactive), 94.1% and 89%, respectively. The GFP response, % of DMSO in assay [4] is 96.7% (inactive); in assay [5] it was 110% (inactive); in assay [5] (setting [6]) it was 108%; in assay [5] (setting [7]), 112%.
On to `Cc1c(Br)cc(C(=O)O)c(C)c1C`, for which the GFP response vs DMSO in assay [1] was 94.4% (inactive); in assay [1] (setting [6]), 94.7%; in assay [1] (setting [7]), 88%; in assay [3] it was 94.7% (inactive). The GFP response relative to DMSO in assay [2] was 101% (inactive); in assay [2] (setting [8]) it was 101%; in assay [2] (setting [9]), 102%. The GFP response, % of DMSO in assay [4] is 97.1% (inactive); in assay [5] it was 97.3% (inactive); in assay [5] (setting [6]), 95.6%; in assay [5] (setting [7]), 99.3%.
In the case of `Cc1ccc(C=C2C(Cl)=C(Cl)C(Cl)=C2Cl)cc1`, the GFP response vs DMSO in assay [1] was 103% (inactive); in assay [1] (setting [6]), 102%; in assay [1] (setting [7]), 97.7%; in assay [3], 114% (inactive). For the same compound, the GFP response relative to DMSO is 148% (inactive) in assay [2], 139% in assay [2] (setting [8]) and 161% in assay [2] (setting [9]). In addition, the GFP response, % of DMSO in assay [4] was 105% (inactive); in assay [5], 106% (inactive); in assay [5] (setting [6]), 105%; in assay [5] (setting [7]) it was 94.7%.
Consider `CCCc1nn(-c2ccccc2)c2c1C(c1cccs1)C(C#N)=C(N)O2` (configuration not stated), for which the GFP response vs DMSO in assay [1] is 101% (inactive); in assay [1] (setting [6]), 100%; in assay [1] (setting [7]) it was 102%; in assay [3], 95.7% (inactive). For the same compound, the GFP response relative to DMSO in assay [2] was 90.2% (inactive); in assay [2] (setting [8]), 92.5%; in assay [2] (setting [9]) it was 95.2%. Also, the GFP response, % of DMSO in assay [4] is 95.9% (inactive); in assay [5] it was 102% (inactive); in assay [5] (setting [6]), 98.1%; in assay [5] (setting [7]) it was 102%.
`O=C1C(Cl)=C(N2CCN(Cc3ccccc3)CC2)C(=O)N1Cc1ccccc1`: the GFP response vs DMSO in assay [1] was 97% (inactive); in assay [1] (setting [6]), 98.1%; in assay [1] (setting [7]), 98%; in assay [3], 94.7% (inactive). Moreover, the GFP response relative to DMSO is 99.5% (inactive) in assay [2], 101% in assay [2] (setting [8]) and 98.4% in assay [2] (setting [9]). Also, the GFP response, % of DMSO was 102% (inactive) in assay [4], 100% (inactive) in assay [5], 101% in assay [5] (setting [6]) and 99.3% in assay [5] (setting [7]).
As to `COc1ccc(-c2nn(-c3ccccc3)cc2C(=O)NC(=S)NNC(=O)c2ccncc2)cc1`, the GFP response vs DMSO was 100% (inactive) in assay [1], 101% in assay [1] (setting [6]), 98.3% in assay [1] (setting [7]) and 101% (inactive) in assay [3]. Moreover, the figures for the GFP response relative to DMSO in assay [2], in assay [2] (setting [8]) and in assay [2] (setting [9]) were 105% (inactive), 108% and 105%, respectively. Moreover, the GFP response, % of DMSO in assay [4] was 101% (inactive); in assay [5], 107% (inactive); in assay [5] (setting [6]) it was 108%; in assay [5] (setting [7]), 104%.
For the compound `CN1Cc2sc(NC(=S)NC(=O)c3ccccc3)c(C#N)c2CC1(C)C`, the GFP response vs DMSO in assay [1] was 99.5% (inactive); in assay [1] (setting [6]) it was 99.8%; in assay [1] (setting [7]) it was 100%; in assay [3], 133% (inactive). In addition, the GFP response relative to DMSO is 109% (inactive) in assay [2], 104% in assay [2] (setting [8]) and 111% in assay [2] (setting [9]). The GFP response, % of DMSO is 106% (inactive) in assay [4], 109% (inactive) in assay [5], 109% in assay [5] (setting [6]) and 110% in assay [5] (setting [7]).
Take `C/C(=N\NC(=O)c1ccc(Br)cc1)c1ccccc1`: the GFP response vs DMSO in assay [1] was 98% (inactive); in assay [1] (setting [6]), 97.9%; in assay [1] (setting [7]) it was 98%; in assay [3] it was 102% (inactive). Besides, the figures for the GFP response relative to DMSO in assay [2], in assay [2] (setting [8]) and in assay [2] (setting [9]) were 97.9% (inactive), 99.2% and 98.3%, respectively. Also, the GFP response, % of DMSO in assay [4] was 94.3% (inactive); in assay [5], 99.7% (inactive); in assay [5] (setting [6]), 99.1%; in assay [5] (setting [7]) it was 98.5%.
On to `NC(=O)c1ccccc1-c1nc(-c2ccccc2)no1`, for which the GFP response vs DMSO in assay [1] was 97.6% (inactive); in assay [1] (setting [6]) it was 96.1%; in assay [1] (setting [7]), 96.7%; in assay [3], 109% (inactive). Moreover, the GFP response relative to DMSO was 101% (inactive) in assay [2], 97.5% in assay [2] (setting [8]) and 102% in assay [2] (setting [9]). Further, the GFP response, % of DMSO is 102% (inactive) in assay [4], 105% (inactive) in assay [5], 101% in assay [5] (setting [6]) and 104% in assay [5] (setting [7]).
As for `CCCCCCCCn1c(=O)c(C(=O)OCC)c(O)c2ccccc21`, the GFP response vs DMSO in assay [1] was 98.4% (inactive); in assay [1] (setting [6]), 99.4%; in assay [1] (setting [7]) it was 99.4%; in assay [3] it was 100% (inactive). In addition, the GFP response relative to DMSO is 92.8% (inactive) in assay [2], 92.8% in assay [2] (setting [8]) and 92.9% in assay [2] (setting [9]). Also, the GFP response, % of DMSO in assay [4] is 99.3% (inactive); in assay [5], 101% (inactive); in assay [5] (setting [6]), 101%; in assay [5] (setting [7]), 101%.
Consider `COc1cc(C(O)P(=O)(OCC(C)C)OCC(C)C)cc(OC)c1OC` (configuration not stated), for which the GFP response vs DMSO in assay [1] was 99.5% (inactive); in assay [1] (setting [6]), 99.8%; in assay [1] (setting [7]), 99.7%; in assay [3], 104% (inactive). Besides, the GFP response relative to DMSO in assay [2] is 100% (inactive); in assay [2] (setting [8]), 102%; in assay [2] (setting [9]), 98.5%. The GFP response, % of DMSO in assay [4] was 100% (inactive); in assay [5], 101% (inactive); in assay [5] (setting [6]) it was 100%; in assay [5] (setting [7]), 99.1%.
`C=CCOc1ccc(/C=C2\N=C(C)OC2=O)cc1OC`: the GFP response vs DMSO in assay [1] is 105% (inactive); in assay [1] (setting [6]), 107%; in assay [1] (setting [7]), 103%; in assay [3], 119% (inactive). Besides, the values for the GFP response relative to DMSO in assay [2], in assay [2] (setting [8]) and in assay [2] (setting [9]) were 137% (inactive), 136% and 136%, respectively. For the same compound, the GFP response, % of DMSO was 94.5% (inactive) in assay [4], 103% (inactive) in assay [5], 106% in assay [5] (setting [6]) and 99.7% in assay [5] (setting [7]).
`CCOC(=O)c1sc(NC(=O)c2ccco2)nc1-c1ccccc1`: the GFP response vs DMSO in assay [1] is 97.8% (inactive); in assay [1] (setting [6]), 96.4%; in assay [1] (setting [7]), 96.7%; in assay [3], 103% (inactive). In addition, the GFP response relative to DMSO in assay [2] is 96.5% (inactive); in assay [2] (setting [8]) it was 94.4%; in assay [2] (setting [9]), 98.4%. Moreover, the GFP response, % of DMSO was 100% (inactive) in assay [4], 98.6% (inactive) in assay [5], 97.6% in assay [5] (setting [6]) and 99.3% in assay [5] (setting [7]).
`COc1ccc(N2CCN(C(=O)CCc3nnc4ccc(N5CCCC5)nn34)CC2)cc1`: the GFP response vs DMSO in assay [1] was 101% (inactive); in assay [1] (setting [6]), 99.2%; in assay [1] (setting [7]) it was 101%; in assay [3], 100% (inactive). Further, the figures for the GFP response relative to DMSO in assay [2], in assay [2] (setting [8]) and in assay [2] (setting [9]) were 96.2% (inactive), 98.7% and 97.2%, respectively. In addition, the GFP response, % of DMSO in assay [4] is 97.8% (inactive); in assay [5], 104% (inactive); in assay [5] (setting [6]), 101%; in assay [5] (setting [7]), 104%.
With `c1ccc2oc(SCc3nc4ccccc4s3)nc2c1`, the GFP response vs DMSO in assay [1] is 99% (inactive); in assay [1] (setting [6]), 98.9%; in assay [1] (setting [7]), 98.9%; in assay [3] it was 98.3% (inactive). For the same compound, the values for the GFP response relative to DMSO in assay [2], in assay [2] (setting [8]) and in assay [2] (setting [9]) were 106% (inactive), 104% and 106%, respectively. Also, the GFP response, % of DMSO in assay [4] is 95% (inactive); in assay [5], 99.7% (inactive); in assay [5] (setting [6]), 99.1%; in assay [5] (setting [7]), 99.7%.
